# From PubChem
# MT stabilize HCS: microtubule stabilizers in HeLa cells, primary screen, imaging, high-content imaging; HeLa tubulin immunostaining HCS, 24 h; share of cells brighter than vehicle mean+2SD; 200,000 tested, 0.83% active; % tubulin-high responders, % at 10 µM;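 active = plate Z-score above 3 for both tubulin-high and condensed-nucleus cell shares, with cell loss under 80%, at 10 µM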;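 also: anti alpha tubulin signal scored within the nucleus-defined area of each cell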
# bCat nuc transl: modulators of beta-catenin nuclear translocation, primary screen, imaging, HeLa cells, immunofluorescence, high-content. 190,000 tested, 0.3% active. nuclear translocation activity, % at 5 µM;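 active = nuclear translocation activity above 50% at 5 µM, with a well cell count of 50 or more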;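 also: per-cell ratio of nuclear to cytoplasmic median beta-catenin stain intensity; plate controls were DMSO negative control for no effect and GSK-3 inhibitor IX positive control for full effect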
#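 Assay system: human HeLa cells, native beta-catenin; doses: 5 µM primary, 0.02–20 µM confirmation; incubation: compound treatment 24 h, 37°C, 5% CO2; technique: fluorescence imaging of beta-catenin antibody stain plus DAPI; measure: % activation, nuclear-to-cytoplasmic median beta-catenin signal ratio per cell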
# Ins promoter up: insulin promoter activators in MIN6 cells, imaging, high-content screening, mouse beta cells; MIN6 insulin promoter-GFP reporter; active compounds read high; z-score at 5 µM; 190,000 tested, 0.3% active;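 active = z-score above 3 at 5 µM with at least 500 cells counted in the well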
# Autophagy HCS: autophagy modulators in MEF cells, primary screen, imaging, high-content, MEF GFP-LC3; MEF GFP-LC3 puncta imaging; test concentration mostly 10 µM; calls only at 10 µM (by protocol); 190,000 tested, 0.98% active; AID 463193, 2010;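 active = percentage of spot-positive cells more than 3 SD above its plate mean, without a fluorescence outlier flag or 80% toxicity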;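 also: spot-positive cell cutoff set from DMSO-treated cells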
# Wee1 stabilizer: Wee1 degradation inhibitors, primary screen, cell-based, HeLa, Wee1K328M-luciferase, luminescence. Wee1-like protein kinase (Homo sapiens), P30291. HeLa Luc-Wee1K328M stability; 100% = proteasome inhibitor MG132 effect. reporter increase, % at 5 µM. 220,000 tested, 1.2% active. AID 1321, 2008;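 active = activation above the mean of all tested compounds plus 3 SD, set per screening run, cut at about 8.8% in these data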;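 also: cells exposed to compound for 20 h before luminescence read; 0% = DMSO alone and 100% = MG132 at 30 µM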
# Target sequence (P30291 whole entry K328M): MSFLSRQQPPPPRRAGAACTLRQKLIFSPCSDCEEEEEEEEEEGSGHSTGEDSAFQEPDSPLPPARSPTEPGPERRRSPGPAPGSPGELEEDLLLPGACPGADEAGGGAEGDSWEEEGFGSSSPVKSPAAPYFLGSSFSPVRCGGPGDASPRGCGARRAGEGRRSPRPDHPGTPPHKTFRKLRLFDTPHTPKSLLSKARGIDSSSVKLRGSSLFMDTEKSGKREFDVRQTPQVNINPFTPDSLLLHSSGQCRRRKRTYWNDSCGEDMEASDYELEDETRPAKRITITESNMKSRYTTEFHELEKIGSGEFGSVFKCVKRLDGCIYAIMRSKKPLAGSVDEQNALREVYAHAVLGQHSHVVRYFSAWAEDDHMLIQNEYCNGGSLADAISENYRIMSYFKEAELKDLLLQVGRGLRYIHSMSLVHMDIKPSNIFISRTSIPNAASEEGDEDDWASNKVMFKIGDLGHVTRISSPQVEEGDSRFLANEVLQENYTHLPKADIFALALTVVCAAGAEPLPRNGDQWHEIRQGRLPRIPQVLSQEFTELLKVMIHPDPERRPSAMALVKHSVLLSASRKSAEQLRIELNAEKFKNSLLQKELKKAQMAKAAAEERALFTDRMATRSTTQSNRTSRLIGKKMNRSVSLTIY
# Active calls of the source: *; i = inactive; . = not tested or not shown; + = active, no number. Most compounds without a hit are left out; they make up all but 2.9% or so of the library.
SMILES,MT stabilize HCS,bCat nuc transl,Ins promoter up,Autophagy HCS,Wee1 stabilizer
CCc1ccccc1N(C(=O)CCC(=O)Nc1cc(C)on1)C(C(=O)NC1CCCC1)c1ccco1 (stereo not given),.,-5,0.1,.,.
CCN(CC)C1CC(=O)N(c2cccc(C)c2)C1=O (stereo not given),2,4,-1.5,i,10.0*
O=C(N/N=C/c1ccc2c(c1)OCO2)c1cc(-c2ccccc2Cl)nc2ccccc12,3,.,-0.11,i,-3
O=C(Nc1nc(-c2ccccn2)cs1)c1ncc(Cl)c(Cl)c1Cl,4,-1,-0.29,i,-2
Cc1ccc(Nc2nc(N)nc(CN3CCN(Cc4ccc5c(c4)OCO5)CC3)n2)cc1Cl,4,-9,-2.1,+,0
C=CCC(c1ccccc1)N(C(C)=O)c1ccco1 (stereo not given),2,-1,3.6*,i,-1
COc1cc(C(=O)N2CCN(c3cccc(C)c3C)CC2)cc(OC)c1OC,13,64*,-1.5,.,-3
CC(C)Oc1cccc(C(=O)Nc2ccc(Br)cc2F)c1,3,-2,0.51,i,9.1*
COc1nc2c(c(-c3cc(Br)cs3)c1C#N)Cc1ccccc1-2,.,1,-0.13,.,0
N#Cc1cnn(-c2cccc(Cl)c2)c1-n1cccc1,.,-4,0.16,.,-1
O=C(c1cc([N+](=O)[O-])ccc1N1CCCCC1)N1CCc2ccccc21,17*,0,0.37,i,7
CC(=O)OC(C(=O)NCc1ccc(F)cc1)c1ccccn1 (stereo not given),3,-3,3.9*,i,0
Cc1cc(C(=O)CSc2nnc(-c3cccnc3)n2-c2ccccc2F)c(C)n1CC1CCCO1 (stereo not given),1,.,0.62,i,-2
Cc1ccc(C)c(C(=O)COC(=O)c2ccccc2N2C(=O)C3C4CCC(C4)C3C2=O)c1 (stereo not given),3,-2,-0.27,i,3
COc1ccc(NC(=O)c2ccco2)cc1NC(=O)c1cccc(OC(C)C)c1,4,0,-0.49,+,-1
CC(/C=N/NC(=O)CSc1nc2ccccc2n1C)=C\c1ccco1,17*,25,-0.24,i,1
CCC(CC)NC(=O)c1cc([N+](=O)[O-])ccc1N1CCOCC1,5,0,2.1,i,-3
Cc1ccc(S(=O)(=O)Nc2ccc(Cl)cc2C(=O)c2ccc(F)cc2)cc1,5,-2,-0.39,i,0
COc1ccc(/C=N/NC(=O)CCNc2n[nH]c(=O)[nH]c2=O)c(OC)c1,3,-2,1.3,+,1
C/C(O)=c1/cnc2nc3ccccc3n2c1=O,7,-1,-0.04,i,-2
Cc1[nH]c2ccccc2c1/C=N/Nc1nc(Nc2ccc(F)cc2)nc(N2CCOCC2)n1,6,-6,-0.48,+,-1
COc1cc(OC)cc(C(=O)Nc2ccc(NC(=O)c3ccco3)c(Cl)c2)c1,2,-1,-0.91,i,9.7*
C/C(Cc1ccccc1)=N\NC(=O)CNC(=O)c1ccc(Cl)cc1Cl,.,0,0.12,.,1
Cc1ccc(NC(=O)C2CCCN2C(=O)OC(C)(C)C)cc1C (stereo not given),.,0,0.39,.,10*
Cc1cc(Nc2ccc([N+](=O)[O-])cc2)nc2ccccc12,4,0,-0.63,i,0
SMILES,MT stabilize HCS,bCat nuc transl,Ins promoter up,Autophagy HCS,Wee1 stabilizer
CNC(=S)Nc1cc(OC)c(NC(=O)c2ccco2)cc1OC,1,0,-0.47,i,9.9*
COCCNC(=O)CN(C(=O)c1ccc(N2CCCC2)nc1)c1ccccc1,2,1,-0.09,+,2
CCOC(=O)c1sc2cc([N+](=O)[O-])cc(SCC(C)C)c2c1N,1,1,.,+,0
COc1ccc2cc(/C=N/NC(=O)CN(c3ccccc3C)S(=O)(=O)c3ccccc3)c(Cl)nc2c1,4,9,1.7,+,0
COc1ncccc1-c1nnn(-c2ccc(Cl)nc2)n1,2,0,-0.36,i,9.7*
Cc1nn(C(=O)c2ccc3c(c2)OCO3)c(N)c1-c1ccccc1,6,-2,0.07,.,2
CCOC(=O)c1oc2nc3c(cc2c1N)COC(C)(C)C3,2,0,.,+,6
